# Several values for one entry are separate records, joined by “and”; a condition that tells them apart may be missing. Equal entries are not always repeated.
# System: Fibroblast
# Test: Multiplex assay against human fibroblast
# Type: toxicity, cell-based
# Outline: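 Live cells carried four stains from seeding: Hoechst33342, BioTracker Green Microtubule Cytoskeleton Dye, MitoTracker Red and Annexin V Alexa Fluor 680. They were imaged on a CQ1 microscope at 37°C and 5% CO2 after compound addition. Using CellPathfinder machine-learning gating, cells were split into Hoechst high-intensity objects or normal cells, normal cells into healthy, pyknosed or fragmented nuclei, and pyknosed cells into mitotic or apoptotic; tubulin, mitochondrial-mass and membrane-permeability phenotypes are per cents of healthy-nucleus cells.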
# [1] = 12 h, 1 µM, compound concentration 1 uM
# [2] = 12 h, 10 µM, compound concentration 10 uM
# [3] = 24 h, 1 µM, compound concentration 1 uM
# [4] = 24 h, 10 µM, compound concentration 10 uM
# [5] = 48 h, 1 µM, compound concentration 1 uM
# [6] = 48 h, 10 µM, compound concentration 10 uM
smiles,measurement,setting,value
Cc1nn(C)c2nc(NNC(=O)Nc3cc(Cl)nc(Cl)c3)cc(C(C)C)c12,Population Apoptotic (%),[1],62% and 37%
same,Population Fragmented Nuclei (%),[1],15% and 31%
same,Population Healthy Nuclei (%),[1],68% and 53%
same,Population Hoechst High Intensity Objects (%),[1],3% and 2%
same,Population Membrane Permeable-Phenotype (%),[1],0%
same,Population Mitochondria Different-Phenotype (%),[1],4% and 7%
same,Population Mitotic Cells (%),[1],37% and 62%
same,Population Normal (%),[1],96% and 97%
same,Population Pyknosed Nuclei (%),[1],15%
same,Population Tubulin-Different-Phenotype (%),[1],27% and 46%
same,Total Cell Count,[1],178 and 179
same,Population Apoptotic (%),[2],53% and 21%
same,Population Fragmented Nuclei (%),[2],12% and 33%
same,Population Healthy Nuclei (%),[2],63% and 56%
same,Population Hoechst High Intensity Objects (%),[2],3% and 7%
same,Population Membrane Permeable-Phenotype (%),[2],2% and 5%
same,Population Mitochondria Different-Phenotype (%),[2],15% and 6%
same,Population Mitotic Cells (%),[2],46% and 78%
same,Population Normal (%),[2],96% and 92%
same,Population Pyknosed Nuclei (%),[2],23% and 10%
same,Population Tubulin-Different-Phenotype (%),[2],89%
same,Total Cell Count,[2],139 and 140
same,Population Apoptotic (%),[3],59% and 62%
same,Population Fragmented Nuclei (%),[3],18% and 21%
same,Population Healthy Nuclei (%),[3],68%
same,Population Hoechst High Intensity Objects (%),[3],1% and 2%
same,Population Membrane Permeable-Phenotype (%),[3],1% and 2%
same,Population Mitochondria Different-Phenotype (%),[3],3% and 6%
same,Population Mitotic Cells (%),[3],40% and 37%
same,Population Normal (%),[3],98% and 97%
same,Population Pyknosed Nuclei (%),[3],12% and 9%
same,Population Tubulin-Different-Phenotype (%),[3],29% and 50%
same,Total Cell Count,[3],176 and 174
same,Population Apoptotic (%),[4],52% and 25%
same,Population Fragmented Nuclei (%),[4],12% and 28%
same,Population Healthy Nuclei (%),[4],69% and 61%
same,Population Hoechst High Intensity Objects (%),[4],4% and 8%
same,Population Membrane Permeable-Phenotype (%),[4],1% and 0%
same,Population Mitotic Cells (%),[4],47% and 75%
same,Population Normal (%),[4],95% and 91%
same,Population Pyknosed Nuclei (%),[4],18% and 9%
same,Population Tubulin-Different-Phenotype (%),[4],95% and 89%
same,Total Cell Count,[4],130 and 132
same,Population Apoptotic (%),[5],71% and 57%
same,Population Fragmented Nuclei (%),[5],18% and 34%
same,Population Healthy Nuclei (%),[5],73% and 62%
same,Population Hoechst High Intensity Objects (%),[5],1% and 2%
same,Population Membrane Permeable-Phenotype (%),[5],1% and 2%
same,Population Mitochondria Different-Phenotype (%),[5],2%
same,Population Mitotic Cells (%),[5],28% and 42%
same,Population Normal (%),[5],98% and 97%
same,Population Pyknosed Nuclei (%),[5],7% and 3%
same,Population Tubulin-Different-Phenotype (%),[5],30% and 36%
same,Total Cell Count,[5],188 and 184
same,Population Apoptotic (%),[6],93% and 62%
same,Population Fragmented Nuclei (%),[6],16% and 38%
same,Population Healthy Nuclei (%),[6],70% and 56%
same,Population Hoechst High Intensity Objects (%),[6],8% and 3%
same,Population Membrane Permeable-Phenotype (%),[6],2%
same,Population Normal (%),[6],91% and 96%
same,Population Pyknosed Nuclei (%),[6],13% and 5%
same,Population Tubulin-Different-Phenotype (%),[6],96% and 85%
same,Total Cell Count,[6],129 and 155
CC(/C=C1\SC(=S)N(CCCC(=O)Nc2ccc(C(=O)O)c(O)c2)C1=O)=C\c1ccccc1,Population Apoptotic (%),[1],50% and 33%
same,Population Fragmented Nuclei (%),[1],14% and 19%
same,Population Healthy Nuclei (%),[1],71% and 60%
same,Population Hoechst High Intensity Objects (%),[1],2% and 3%
same,Population Membrane Permeable-Phenotype (%),[1],0% and 13%
same,Population Mitochondria Different-Phenotype (%),[1],2% and 9%
same,Population Mitotic Cells (%),[1],50% and 66%
same,Population Normal (%),[1],97% and 96%
same,Population Pyknosed Nuclei (%),[1],13% and 19%
same,Population Tubulin-Different-Phenotype (%),[1],28% and 54%
same,Total Cell Count,[1],206 and 157
same,Population Apoptotic (%),[2],56% and 40%
same,Population Fragmented Nuclei (%),[2],15% and 19%
same,Population Healthy Nuclei (%),[2],70% and 48%
same,Population Hoechst High Intensity Objects (%),[2],2% and 4%
same,Population Membrane Permeable-Phenotype (%),[2],0% and 8%
same,Population Mitochondria Different-Phenotype (%),[2],5%
same,Population Mitotic Cells (%),[2],43% and 59%
same,Population Normal (%),[2],97% and 95%
same,Population Pyknosed Nuclei (%),[2],13% and 31%
same,Population Tubulin-Different-Phenotype (%),[2],44% and 54%
same,Total Cell Count,[2],123 and 122
same,Population Apoptotic (%),[3],54% and 33%
same,Population Fragmented Nuclei (%),[3],17%
same,Population Healthy Nuclei (%),[3],72% and 63%
same,Population Hoechst High Intensity Objects (%),[3],1% and 2%
same,Population Membrane Permeable-Phenotype (%),[3],2% and 5%
same,Population Mitochondria Different-Phenotype (%),[3],4% and 12%
same,Population Mitotic Cells (%),[3],45% and 66%
same,Population Normal (%),[3],98% and 97%
same,Population Pyknosed Nuclei (%),[3],10% and 19%
same,Population Tubulin-Different-Phenotype (%),[3],25% and 44%
same,Total Cell Count,[3],208 and 144
same,Population Apoptotic (%),[4],66% and 53%
same,Population Fragmented Nuclei (%),[4],11% and 20%
same,Population Healthy Nuclei (%),[4],81% and 53%
same,Population Hoechst High Intensity Objects (%),[4],0% and 4%
same,Population Membrane Permeable-Phenotype (%),[4],0% and 11%
same,Population Mitochondria Different-Phenotype (%),[4],4%
same,Population Mitotic Cells (%),[4],33% and 46%
same,Population Normal (%),[4],99% and 95%
same,Population Tubulin-Different-Phenotype (%),[4],25% and 70%
same,Total Cell Count,[4],119 and 120
same,Population Apoptotic (%),[5],78% and 45%
same,Population Fragmented Nuclei (%),[5],24% and 29%
same,Population Healthy Nuclei (%),[5],66% and 56%
same,Population Hoechst High Intensity Objects (%),[5],3% and 1%
same,Population Membrane Permeable-Phenotype (%),[5],1% and 7%
same,Population Mitochondria Different-Phenotype (%),[5],2% and 6%
same,Population Mitotic Cells (%),[5],21% and 54%
same,Population Normal (%),[5],96% and 98%
same,Population Pyknosed Nuclei (%),[5],9% and 14%
same,Population Tubulin-Different-Phenotype (%),[5],31% and 44%
same,Total Cell Count,[5],216 and 159
same,Population Apoptotic (%),[6],46% and 59%
same,Population Fragmented Nuclei (%),[6],18% and 34%
same,Population Healthy Nuclei (%),[6],69% and 46%
same,Population Hoechst High Intensity Objects (%),[6],0% and 3%
same,Population Membrane Permeable-Phenotype (%),[6],0% and 5%
same,Population Mitochondria Different-Phenotype (%),[6],1% and 5%
same,Population Mitotic Cells (%),[6],53% and 40%
same,Population Normal (%),[6],100% and 96%
same,Population Pyknosed Nuclei (%),[6],12% and 19%
same,Population Tubulin-Different-Phenotype (%),[6],33% and 58%
same,Total Cell Count,[6],124 and 118

# From ChEMBL document CHEMBL5724801, “EUbOPEN Chemogenomics Library - Multiplex” (2024)
